Experimental data reported in PubChem BioAssay AID635 (SRMLSC, 2007).
Screen size: about 1,300 compounds; about 40 (3%) were called active. The rule behind the calls is not given here. Only a sample is shown. Entries with a potency or affinity are not part of this list.

Assay: growth inhibition of wild-type E. coli BW25113 pool, dose response, OD615 (AID 635);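 note: growth measured after 20 h with compound at 37 °C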
Conditions: pooled mutant strains; at 100 µM (top of the series)
Summary of the method: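 Material: Keio BW25113 knockout pool, 1,275 strains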

| SMILES | growth inhibition |
| --- | --- |
| COc1nnc(-c2ccc(N3CCCCC3)c(N)c2)c2ccccc12 | 9.66% (inactive) |
| O=C(COc1ccccc1)Nc1nnc(-c2ccc(Cl)s2)o1 | 2.47% (inactive) |
| COC(=O)c1c(NC(=O)Cc2cccs2)sc2c1CCCC2 | 4.36% (inactive) |
| O=C(Nc1nc(-c2ccccc2)cs1)c1cccs1 | -1.94% (inactive) |
| O=c1c(-c2nc3ccccc3o2)c2oc3ccccc3n2c2ccccc12 | -2.69% (inactive) |
| CCN(C(=O)c1ccc(C(C)(C)C)cc1)c1nnc(Cn2nnc3ccccc32)s1 | 2.41% (inactive) |
| CCOC(=O)Cc1ccc(NS(=O)(=O)c2ccc(SC)cc2)cc1 | 0.18% (inactive) |
| CCc1nc2sc3ccccc3c(=O)c2c(=O)n1Cc1ccco1 | 5.6% (inactive) |
| Cn1cccc1C(=O)Nc1nc(-c2ccccn2)cs1 | 1.36% (inactive) |
| CCOC(=O)C1CN(c2cc3c(cc2F)c(=O)c(C(=O)O)cn3CC)OC1C(=O)OCC (configuration not stated) | 0.67% (inactive) |
| Cc1ccc2nc(NC(=O)CNS(=O)(=O)c3ccc(Br)s3)sc2c1 | 1.78% (inactive) |
| CN(C1CCCCC1)S(=O)(=O)c1ccc(NC(=O)c2ccc(Br)o2)cc1 | -1.39% (inactive) |
| N#Cc1cn(Cc2cccc(Cl)c2)c2ccccc12 | 7.22% (inactive) |
| CCn1cc(C(=O)O)c(=O)c2cnc(N3CCN(C(=O)Nc4ccccc4)CC3)nc21 | 5.46% (inactive) |
| COc1ccc(NS(=O)(=O)c2ccc3oc(Nc4ccc5c(c4)OCCO5)nc3c2)cc1 | -4.76% (inactive) |
| CCCCCC(=O)Nc1ccccc1N1CCN(c2ccccc2)CC1 | 1.48% (inactive) |
| CCN(CCCNC(=O)c1[nH]c(C)c(C(C)=O)c1C)c1cccc(C)c1 | 1.22% (inactive) |
| Cc1ccc(S(=O)(=O)NCCSc2nnnn2-c2cc(C)ccc2C)cc1 | 1.62% (inactive) |
| Brc1cccc(-c2n[nH]c(-c3ccccc3)n2)c1 | 4.22% (inactive) |
| CCCCOc1ccc(S(=O)(=O)N2CCCCCC2)cc1 | 3.61% (inactive) |
| COc1cccc(-c2csc(N3CCN(C(=O)C4CCCCC4)CC3)n2)c1 | -1.87% (inactive) |
| CC(C)c1nnc(NC(=O)c2c(O)c3cccc4c3n(c2=O)CC4)s1 | -11% (inactive) |

| SMILES | growth inhibition |
| --- | --- |
| CC1CCN(S(=O)(=O)c2ccc(Cl)cc2Br)CC1 | 7.88% (inactive) |
| Cc1noc(NS(=O)(=O)c2ccc(NC(=O)Nc3ccc(Cl)c(Cl)c3)cc2)c1C | 7.34% (active) |
| CC(C)c1ccc(Nc2nc(NCc3ccco3)nc(N3CCOCC3)n2)cc1 | -1.77% (inactive) |
| CCC(C(=O)Nc1ccccc1OC)n1c(C(=O)OC)cc2ccsc21 (configuration not stated) | 2.88% (inactive) |
| O=C(CCSc1nc(-c2ccco2)cc(C(F)(F)F)n1)N1CCCc2ccccc21 | -1.07% (inactive) |
| CCCn1nnnc1NC(=O)CSc1ccc(Cl)cc1 | 1.76% (inactive) |
| Cc1cc(NC(=O)Cn2nnc3sc4c(c3c2=O)CCC(C(C)(C)C)C4)no1 (configuration not stated) | -1.22% (inactive) |
| COc1ccc(C(C)(C)C)cc1NC(=O)Nc1ccc2c(c1)OCO2 | 2.22% (inactive) |
| O=C(COc1ccccc1)Nc1ccccc1N1CCCCC1 | -2.29% (inactive) |
| CCOc1ccc(-c2nc(C#N)c(N3CCCCCC3)o2)cc1 | -1.95% (inactive) |
| CC1CN(c2oc(COc3ccc(Cl)cc3Cl)nc2C#N)CC(C)O1 (configuration not stated) | -5.37% (inactive) |
| O=S(=O)(Nc1cc(Cl)ccc1N1CCCCC1)c1cccs1 | 3.05% (inactive) |
| O=C(c1ccc(COc2c(F)c(F)cc(F)c2F)o1)N1CCN(c2ccc(Cl)cc2)CC1 | -6.87% (inactive) |
| CCCCN1C(=O)C2ON(c3ccccc3C)C(c3ccco3)C2C1=O (configuration not stated) | 3.87% (inactive) |
| CCOC(=O)c1ccc(-n2[nH]c(-c3ccccc3)cc2=O)cc1 | -2.7% (inactive) |
| CCOC(=O)c1cn(CC)c2cc(N3CCSCC3)c(F)cc2c1=O | 3.43% (inactive) |
| CC1CCN(S(=O)(=O)c2cccc(C(=O)NCc3cccs3)c2)CC1 | 0.28% (inactive) |
| Cc1cc(=O)[nH]c(SCC(=O)Nc2nc(-c3ccccc3)cs2)n1 | 4.29% (inactive) |
| COc1cc(NS(=O)(=O)c2ccc(NC(=O)COc3ccccc3Cl)cc2)nc(OC)n1 | -7.59% (inactive) |
| O=C(c1ccc(COc2ccc3c(c2)CCC3)o1)N1CCN(c2ccccc2)CC1 | -0.73% (inactive) |
| CCCc1cc(C(=O)N2CCN(c3ccccc3C)CC2)cs1 | 3.4% (inactive) |
| CCn1c(CNc2cccc(Cl)c2)nnc1SCC(=O)OC1CCCCC1 | 1.08% (inactive) |

| SMILES | growth inhibition |
| --- | --- |
| CC(C)c1nc(N2CCN(C(=O)c3ccco3)CC2)c2c3c(sc2n1)CCCC3 | 4.77% (inactive) |
| CCOc1ccc(N(CC(=O)Nc2cccc(Cl)c2)S(=O)(=O)c2c(C)noc2C)cc1 | 2.36% (inactive) |
| Cc1ccc2c(c1)NC(=O)C(CC(=O)NCCCN1CCN(c3cc(Cl)ccc3C)CC1)O2 (configuration not stated) | 1.34% (inactive) |
| CCn1nc(-c2ccccc2)nc2c(=O)n(C)c(=O)nc1-2 | 1.94% (inactive) |
| COC(=O)c1[nH]c2cccc(OC)c2c1NC(=O)CN1CC2(C)CC1CC(C)(C)C2 (configuration not stated) | 1.93% (inactive) |
| O=C(c1ccc2c(=O)n(C3CCCC3)c(=S)[nH]c2c1)N1CCN(C2CCCCC2)CC1 | 0.27% (inactive) |
| COc1ccc2nc(NC(=O)C3CCCN(S(=O)(=O)c4cccs4)C3)sc2c1 (configuration not stated) | -10.2% (inactive) |
| CCc1nc(N2CCCCC2)c2oc3ccccc3c2n1 | -3.08% (inactive) |
| CC(C)(C)c1cc(C(F)(F)F)nc(SCCCNC(=O)c2ccco2)n1 | 6.78% (inactive) |
| O=S(=O)(N1CCCCC1)n1c(Cc2ccccc2)nc2ccccc21 | 2.59% (inactive) |
| CCOC(=O)c1ccc(NC(=O)CCc2nc(-c3ccccc3Cl)no2)cc1 | -0.84% (inactive) |
| CC1Cc2ccccc2N1C(=O)Cn1c(=O)oc2cc(S(=O)(=O)NC3CCCC3)ccc21 (configuration not stated) | -2.66% (inactive) |
| CCn1cc(C(=O)NC2CCCCC2C)c(=O)c2ccc(C)nc21 (configuration not stated) | 7.04% (inactive) |
| CC(C)C(C(=O)NCc1ccco1)N(C(=O)CNS(=O)(=O)c1ccc(Cl)cc1)C1CCCC1 (configuration not stated) | -9.91% (inactive) |
| COc1ccc(CN(C(=O)CN2C(=O)COc3ccccc32)C2CCCC2)c(OC)c1 | 6.95% (inactive) |
| COc1ccc(-c2csc(NCc3ccco3)n2)cc1C | -4.35% (inactive) |
| CCOC(=O)c1csc(Nc2nc3ccc(F)cc3s2)n1 | -0.43% (inactive) |
| CC1(C)CC(=O)C=C(NCCN2CCN(C(=O)Nc3ccc(Cl)c(Cl)c3)CC2)C1 | 3.54% (inactive) |
| CCCCOn1c(C)c(C(=O)OCC)c2c3nonc3ccc21 | 2.87% (inactive) |
| CCOc1ccc2nc(NC(=O)C(CC)Sc3nc(C)cc(=O)[nH]3)sc2c1 (configuration not stated) | 0.31% (inactive) |
| COc1ccc(OCC(O)Cn2c(=N)n(Cc3ccccc3)c3ccccc32)cc1 (configuration not stated) | 12.8% (inactive) |
| CCOC(=O)c1cn(CC)c2cc(N3CCOCC3)c(F)cc2c1=O | 3.52% (inactive) |

| SMILES | growth inhibition |
| --- | --- |
| CCOC(=O)c1c(-c2ccccc2)nnn1-c1nc(OCC)nc(N2CCCCC2)n1 | 0.78% (inactive) |
| c1ccc2c(c1)CCN(c1nc3cc4c(cc3s1)OCCO4)C2 | 0.44% (inactive) |
| C=CCn1c(SCC(=O)Nc2ccc3c(c2)CCC3)nnc1-c1cccs1 | -0.97% (inactive) |
| Cc1ccc(C2C(S(C)(=O)=O)=C(O)C(=O)N2c2ccccc2)cc1 (configuration not stated) (tested in a mixture with another compound) | 3.27% (inactive) |
| CC(C)(C)OC(=O)N1CCC[C@H]1c1nnc(SCc2ccc(Cl)cc2Cl)o1 | 6.74% (inactive) |
| O=C(O)c1cc(Cl)c2ccccc2c1O | 9.52% (inactive) |
| O=C(c1cccs1)N(Cc1nc2sc3c(c2c(=O)[nH]1)CCCC3)C1CCCC1 | -3.44% (inactive) |
| Cc1noc(C)c1S(=O)(=O)N(CCc1ccccc1)Cc1ccccc1 | 3.25% (inactive) |
| c1ccc(CCN2CCN(c3ncnc4c3cnn4-c3ccccc3)CC2)cc1 | 6.43% (inactive) |
| CCOc1cc(S(=O)(=O)n2cc(-c3ccc(F)cc3)c(N)n2)cc(OCC)c1OCC | -3.17% (inactive) |
| O=C1OC(c2ccc(O)cc2)(c2ccc(O)cc2)c2ccccc21 | 0.54% (inactive) |
| Cc1nn(-c2ccccc2)c2sc(C(=O)N(CC(=O)NC(C)(C)C)Cc3ccco3)cc12 | -4.44% (inactive) |
| CC(C)CCOC(=O)c1c(N)n(CC2CCCO2)c2nc3ccccc3nc12 (configuration not stated) | 4.63% (inactive) |
| Cc1csc(NC(=O)c2cccc(Cn3nc(C)c(Br)c3C)c2)n1 | 1.33% (inactive) |
| CCCN(CCC)S(=O)(=O)c1ccc(C(=O)Nc2nnc(-c3cccc(OC)c3)o2)cc1 | -1.14% (inactive) |
| CC(C)(C)C(=O)Cn1c(=N)n(Cc2ccccc2)c2ccccc21 | 1.48% (inactive) |
| Cc1noc(NS(=O)(=O)c2ccc(NC(=O)COc3ccc(Cl)cc3Cl)cc2)c1C | 2.59% (inactive) |
| COc1cccc(NC(=O)N2CCN(c3cccc(C)c3C)CC2)c1 | -2.15% (inactive) |
| CCN(CC)c1nc(N)c2c(N)nc3c(c2c1C#N)CC(c1ccccc1)O3 (configuration not stated) | 9.58% (inactive) |
| N=C(N)c1c(O)n(C2CCCCC2)c(=O)n(C2CCCCC2)c1=O | 3.33% (inactive) |
| Cc1[nH]n2c(=O)c3c(nc2c1-c1ccc(Cl)cc1)CCC3 | -1.19% (inactive) |
| O=C(CN(C(=O)CNC(=O)c1ccco1)c1ccc(Cl)c(Cl)c1)NC1CCCCC1 | 1.85% (inactive) |

| SMILES | growth inhibition |
| --- | --- |
| O=C(Nc1cccc(C(F)(F)F)c1)N1CCC(c2nc(-c3ccc(F)cc3)no2)CC1 | -2.79% (inactive) |
| Cc1cccc(Cc2c(C)nc3c(C(=O)NCc4ccco4)cnn3c2C)c1 | -6.42% (inactive) |
| Cc1cc(Nc2ccccc2)nc(-c2ccccc2O)n1 | 1.65% (inactive) |
| Cc1ccc(CN2CCSc3ccc(C(=O)N4CCN(c5ncccn5)CC4)cc32)cc1 | -4.07% (inactive) |
| O=C(c1cc2ccccc2o1)N1CCN(c2ccccc2Cl)CC1 | -2.73% (inactive) |
| Cc1ccc(-n2c(C)cc(C(=O)COC(=O)c3c(C)noc3C)c2C)cc1 | -5.46% (inactive) |
| COc1ccc(-c2[nH]ncc2Oc2ccccc2OC)c(O)c1 | 7.41% (inactive) |
| Cc1ccc(CN2C(=O)NC(=O)C3(Cc4c(nc5ccccn5c4=O)N4CCCCCC43)C2=O)cc1 (configuration not stated) | -2% (inactive) |
| Cc1ccc2c3c1C1(C(=O)N3C(C)(C)CC2C)C(C#N)=C(N)Oc2cc(O)ccc21 (configuration not stated) | 4.82% (inactive) |
| CCCCn1nc(NC(=O)c2cccs2)c2cc3ccccc3nc21 | -3.62% (inactive) |
| N#Cc1nc(COc2ccc(F)cc2)oc1N1CCN(Cc2ccccc2)CC1 | -4.59% (inactive) |
| CCOC(=O)c1cn(CC)c2cc(N3CCCCC3)c(F)cc2c1=O | -1.4% (inactive) |
| CCCn1nnc(NC(=O)COc2ccc(C3CCCCC3)cc2)n1 | 6.61% (inactive) |
| COc1ccccc1N1CCN(C(c2ccccc2Cl)c2nnnn2C(C)(C)C)CC1 (configuration not stated) | -0.1% (inactive) |
| O=C(CSc1nc2ccccc2o1)Nc1nc2c(s1)CCCC2 | -2.1% (inactive) |
| CCOc1ccc(OCCSc2nnnn2C2CCCCC2)cc1 | 2.59% (inactive) |
| CCn1c2ccccc2c2nnc(SCc3ccccc3)nc21 | -4.04% (inactive) |
| COC(=O)c1ccc(CSc2nc3ccccc3o2)cc1 | -2.69% (inactive) |
| Cc1cc(Cl)cc(C)c1OCCCCn1ccnc1 | 8.19% (inactive) |
